Test results: ChEMBL document CHEMBL4376899, “Structure-Based Stabilization of Non-native Protein-Protein Interactions of Coronavirus Nucleocapsid Proteins in Antiviral Drug Design” (J Med Chem, 2020)
The source made the active and inactive calls. The rule behind the calls is not given here.

Legend:
[1] = test system: Middle East respiratory syndrome-related coronavirus; assay: Antiviral activity against MERS-CoV infected in African green monkey Vero E6 cells incubated for 48 hrs by neutral red uptake assay; assay type: functional, organism-based; details: Vero C1008, 48 h
[2] = Cytotoxicity in African green monkey Vero E6 cells incubated for 48 hrs by neutral red uptake assay; assay type: cell-based, Vero C1008; details: chlorocebus sabaeus
[3] = test system: Middle East respiratory syndrome-related coronavirus; assay: Binding affinity to N-terminal domain of MERS-CoV nucleocapsid protein assessed as interaction with W43 pocket at 10 uM incubated for 1 hr by fluorescence spectral analysis
Outline: (§1)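 1 μM N protein was incubated with 10 μM compound or buffer at 4 °C for 1 h in 50 mM Tris-HCl (pH 8.3), 150 mM NaCl. Tryptophan fluorescence was excited at 280 nm and emission scanned over 300–400 nm.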

Vero C1008 [4] = assay: Inhibition of nucleocapsid protein expression in HCoV EMC/2012 infected in African green monkey Vero E6 cells at 100 uM by immunofluorescence microscopy; assay type: functional; details: Human betacoronavirus 2c EMC/2012
[5] = test system: Middle East respiratory syndrome-related coronavirus; assay: Binding affinity to N-terminal domain of MERS-CoV nucleocapsid protein assessed as induction of blue shift in fluorescence spectrum at 10 uM incubated for 1 hr by fluorescence spectral analysis; outline: as §1
[6] = test system: Middle East respiratory syndrome-related coronavirus; assay: Binding affinity to N-terminal domain of MERS-CoV nucleocapsid protein assessed as denaturation melting temperature at 10 uM incubated for 1 hr by fluorescent thermal stability assay (reference value: 42 degC)
[7] = test system: Middle East respiratory syndrome-related coronavirus; assay: Binding affinity to N-terminal domain of MERS-CoV nucleocapsid protein assessed as radius of gyration at 440 uM by SAXS analysis (reference value: 58 angstrom)
[8] = Therapeutic index, ratio of CC50 for cytotoxicity in African green monkey VeroE6 cells incubated for 48 hrs by neutral red uptake assay to EC50 for antiviral activity against MERS-CoV infected in African green monkey Vero E6 cells incubated for 48 hrs by neutral red uptake assay; assay type: toxicity, cell-based, Vero C1008; details: read-out: Ratio CC50/EC50
Vero C1008 [9] = assay: Antiviral activity against HCoV EMC/2012 infected in African green monkey Vero E6 cells assessed as reduction in viral titer at 50 uM incubated for 48 hrs by crystal violet staining based viral plaque assay; assay type: functional; details: Human betacoronavirus 2c EMC/2012
[10] = Antiviral activity against HCoV EMC/2012 infected in African green monkey Vero E6 cells assessed as reduction in viral replication at 50 uM incubated for 48 hrs by RT-qPCR analysis; assay type: functional, Human betacoronavirus 2c EMC/2012, Vero C1008; design: scale not given: the % may be the effect or the level left
Vero C1008 [11] = assay: Antiviral activity against HCoV EMC/2012 infected in African green monkey Vero E6 cells assessed as reduction in viral titer at 100 uM incubated for 48 hrs by crystal violet staining based viral plaque assay; assay type: functional; details: Human betacoronavirus 2c EMC/2012
[12] = test system: Middle East respiratory syndrome-related coronavirus; assay: Binding affinity to N-terminal domain of MERS-CoV nucleocapsid protein assessed as maximum dimension at 440 uM by SAXS analysis (reference value: 207 angstrom)
Vero C1008 [13] = assay: Antiviral activity against HCoV EMC/2012 infected in African green monkey Vero E6 cells assessed as reduction in viral replication at 100 uM incubated for 48 hrs by RT-qPCR analysis; assay type: functional; details: Human betacoronavirus 2c EMC/2012
Vero C1008 [14] = assay: Induction of intracellular nucleocapsid protein aggregation in HCoV EMC/2012 infected in African green monkey Vero E6 cells at 50 uM by immunofluorescence microscopy; assay type: cell-based; details: Human betacoronavirus 2c EMC/2012

Row | Compound | EC50 [1] [µM] | CC50 at 48 h [2] [µM] | Activity [3] | inhibition (Vero C1008 [4]) | Activity [5] | Tm [6] [°C] | Activity [7] [Angstrom] | selectivity ratio at 48 h [8] | Activity (Vero C1008 [9]) | Activity [10] [%] | Activity (Vero C1008 [11]) | Activity [12] [Angstrom] | Activity (Vero C1008 [13]) | Activity (Vero C1008 [14])
1 | CCc1cccc2c3c([nH]c12)C(CC)(CC(=O)O)OCC3 (stereo not given) [ETODOLAC] | > 100 | 570 | Active |  |  |  |  |  |  |  |  |  |  | 
2 | CN(C)Cc1c[nH]c2ccc(OCc3ccccc3)cc12 | 32.1 | 805 | Active | Active | Active | 45 | 65 | 25.1 | Active | 40 | Active | 230 | Active | Active
3 | O=C(OCc1ccccc1)N1c2ccccc2CC1CO (stereo not given) | > 100 | 460 | Active |  |  |  |  |  |  |  |  |  |  | 
